Experimental data pooled from the literature.
Lines come from different studies, so protocols differ.
Target: Serine/threonine-protein kinase PAK 2 (PAK2, Homo sapiens, UniProt Q13177)

Structure (SMILES) | effect on | technique | tested at | remaining binding
C[C@@H](c1ccc(-n2cnc3c(N)ncnc32)cc1)N1CCc2nn(C)c(Cc3ccccc3)c2C1=O | binding | competition with immobilised ligand | 0.1 µM | 61%
O=C(Nc1c[nH]nc1C(=O)NC1CCNCC1)c1cc(F)cc(F)c1 | binding | competition with immobilised ligand | 1 µM | 100%
CNC(=O)c1ccc(Nc2ncc(C(F)(F)F)c(NCc3nccnc3N(C)S(C)(=O)=O)n2)cc1 | cell-free assay | competition with immobilised ligand | 0.1 µM | 72%
O=C(c1ccc(Nc2ncc(Cl)c(-c3ccc(Cl)s3)n2)cc1)N1CCC(N2CCCC2)CC1 | binding | competition with immobilised ligand | 1 µM | 49%
N[C@@H]1CCN(c2nccc(-c3cnn4ncccc34)n2)C1 | binding |  | 1 µM | 100%
Cc1c(C(=O)O)cc(-c2ccc(C3CCNCC3)cc2)c2ccc(-c3ccc(C(F)(F)F)cc3)cc12 | cell-free assay | competition with immobilised ligand | 1 µM | 100%
COc1ncc2cc3ccccc3nc2c1C#N | cell-free assay | competition with immobilised ligand | 5 µM | 85%
c1cncc(-c2cccc(Nc3nccc(NC4CCCCC4)n3)c2)c1 | binding | competition with immobilised ligand | 10 µM | 56%
CNC(=O)[C@@H]1CC[C@@H](n2c(-c3ccc4cnccc4c3)nc3ccc(C(=O)NCc4cccc(C(N)=O)c4)cc32)C1 | binding | competition with immobilised ligand | 1 µM | 96%
CCCCN(CCCC)C(=O)CN1C[C@@H](c2cc(OC)c3c(c2)OCO3)[C@H](C(=O)O)[C@H]1CC(C)(C)CCC | cell-free assay | competition with immobilised ligand | 1 µM | 83.5%
C[C@@H]1CN(c2ccc3ncc(-c4ccc5[nH]nc(C6CC6)c5c4)n3n2)C[C@H](C)O1 | binding | competition with immobilised ligand | 50 nM | 76%
F[C@@H]1CCN(c2nccc(-c3cnn4ncccc34)n2)C1 | binding |  | 1 µM | 100%
O=C(NCCCN1CCOCC1)c1ccc(Nc2nccc(-c3cc4ccccc4s3)n2)cc1 | binding | competition with immobilised ligand | 1 µM | 100%
COc1cc(-c2cn(C3CCc4c(F)cccc4N(CC(F)(F)F)C3=O)nn2)ccc1-n1cnc(C)c1 (stereo not drawn) | cell-free assay | competition with immobilised ligand | 1 µM | 91%
Nc1ncc2c(n1)-c1c([nH]c3ccc(C#CC4CC4)cc13)CCCC2 | binding | competition with immobilised ligand | 1 µM | 33%
C[C@H]1CCN(c2nccc(-c3cnn4ncccc34)n2)C1 | binding |  | 1 µM | 59%
COc1cnc(Nc2cccc(S(N)(=O)=O)c2)nc1N1CCN(c2ccccc2)CC1 | binding | competition with immobilised ligand | 1 µM | 100%
CCC(=O)N[C@H]1CC[C@@H](C(=O)N(C)c2ccc(-c3nc4ccccc4o3)cc2)C1 | cell-free assay | competition with immobilised ligand | 1 µM | 100%
CN(CCCC(F)(F)F)c1nccc(-c2cnn3ncccc23)n1 | binding |  | 1 µM | 100%
CCS(=O)(=O)c1cc2cc(C[C@](O)(CC(C)(C)c3ccc(F)cc3C(N)=O)C(F)(F)F)[nH]c2cn1 | cell-free assay | competition with immobilised ligand | 1 µM | 86%
Cc1cnn2ncc(-c3ccnc(N(C)C)n3)c2c1 | binding |  | 1 µM | 96%
O=C(N[C@H]1CCCCC/C=C\C2C[C@@]2(C(=O)O)NC(=O)[C@@H]2C[C@@H](Oc3ccncc3)CN2C1=O)OC1CCCC1 (stereo partly drawn) | binding | competition with immobilised ligand | 1 µM | 79%
O=C(c1ccc(Nc2ncc(Cl)c(-c3cc4ccccc4s3)n2)cc1)N1CCC(N2CCCC2)CC1 | binding | competition with immobilised ligand | 1 µM | 59%
COc1ccnn2ncc(-c3ccnc(N(C)C)n3)c12 | binding |  | 1 µM | 78%
